Data: publication PMC8752533 (European Journal of Drug Metabolism and Pharmacokinetics, 2021)
Values joined by “and” are separate entries in the source; they are usually repeats but may differ in a detail not shown here. Equal values may be shown once. Read-outs that look alike come from different tables or passages of the source.

What was measured:
[1] = Phase I DDI study with rifampicin: safety and tolerability; type: in vivo, human (healthy male volunteers); conditions: for Participants with any AE: 16 participants per treatment
CYP3A4 [2] = conditions: human liver microsomes; CYP3A4 inhibitor ketoconazole
[3] = Phase I DDI study with itraconazole: safety and tolerability; type: in vivo, human (healthy male volunteers); conditions: for Treatment-related AEs / Participants with any AE / Gastrointestinal disorders / General disorders and administration site conditions / Infections and infestations / Musculoskeletal and connective tissue disorders / Nervous system disorders / Vascular disorders: DDI + itraconazole study; for Participants with any AE: 16 participants per treatment; for Gastrointestinal disorders / General disorders and administration site conditions / Infections and infestations / Musculoskeletal and connective tissue disorders / Nervous system disorders / Vascular disorders: system organ class
Procedure, shortened: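 Healthy males aged 18–50, BMI 18.5–29.9, received a single oral 25 mg test compound dose alone in period 1. In period 2 the same dose was given on day 4 of oral itraconazole, 200 mg QD on days 2–10. Washout was ≥16 days. Dosing followed a standardised breakfast, with 240 ml water. Safety was scored as frequency n (%) of AEs by system organ class, including physical exam findings, alongside labs, vital signs and 12-lead ECG.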

[4] = doses up to 75 mg in healthy volunteers; cited from earlier work
[5] = Phase I DDI study with itraconazole: plasma pharmacokinetics of BI 425809; type: in vivo, human (healthy male volunteers); conditions: for AUC(0-inf): AUC0-∞
CYP3A = assay: BI 425809 metabolism by human hepatocytes; type: in vitro ADME; conditions: erythromycin 30 µM, all BI 425809 concentrations evaluated
[6] = tested on: cerebrospinal fluid glycine levels; conditions: multiple oral administrations, doses as low as 10 mg, dose-dependent; cited from earlier work
human liver microsomes = assay: Turnover of BI 425809 in human liver microsomes; type: in vitro ADME; conditions: BI 425809 0.2, 2, 10 μM; up to 60 min
CYP3A4 [7] = molecular target: CYP3A4 (Homo sapiens, UniProt P08684); type: in vitro ADME; conditions: rCYP3A4, NADPH, up to 60 min
CYP3A5 = CYP3A5 (Homo sapiens, UniProt P20815); assay: Metabolism of BI 425809 by recombinant CYP isoforms; type: in vitro ADME
[8] = Analyte stability in human plasma samples containing tripotassium EDTA; type: physicochemical; conditions: human plasma with tripotassium EDTA, -20 °C
[9] = Phase I DDI study with rifampicin: plasma pharmacokinetics of BI 425809; type: in vivo, human (healthy male volunteers); conditions: for AUC(0-inf): AUC0-∞
[10] = DDI + rifampicin study, system organ class
[11] = BI 425809 + itraconazole relative to BI 425809 alone
[12] = male, human, plasma, oral, 25 mg
[13] = male, human, plasma, oral, 25 mg, gMean, BI 425809 25 mg alone, N = 16
[14] = BI 425809 + rifampicin relative to BI 425809 alone

CYP3A5, sequence (P20815 whole entry, canonical isoform): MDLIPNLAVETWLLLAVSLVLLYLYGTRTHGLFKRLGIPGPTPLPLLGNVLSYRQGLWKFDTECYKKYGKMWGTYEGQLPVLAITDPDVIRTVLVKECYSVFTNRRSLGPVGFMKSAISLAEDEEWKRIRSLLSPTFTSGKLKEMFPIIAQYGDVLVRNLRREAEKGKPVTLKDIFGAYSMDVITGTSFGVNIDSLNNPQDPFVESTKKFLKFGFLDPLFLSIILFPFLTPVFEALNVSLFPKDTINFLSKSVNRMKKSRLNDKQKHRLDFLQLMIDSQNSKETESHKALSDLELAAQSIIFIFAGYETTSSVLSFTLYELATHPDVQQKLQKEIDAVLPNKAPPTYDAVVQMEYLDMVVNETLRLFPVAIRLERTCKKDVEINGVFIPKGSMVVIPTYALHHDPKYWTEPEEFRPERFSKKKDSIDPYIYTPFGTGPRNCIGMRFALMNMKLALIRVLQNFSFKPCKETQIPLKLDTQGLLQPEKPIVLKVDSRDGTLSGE
CYP3A4 (Homo sapiens, UniProt P08684), sequence (P08684 whole entry, canonical isoform): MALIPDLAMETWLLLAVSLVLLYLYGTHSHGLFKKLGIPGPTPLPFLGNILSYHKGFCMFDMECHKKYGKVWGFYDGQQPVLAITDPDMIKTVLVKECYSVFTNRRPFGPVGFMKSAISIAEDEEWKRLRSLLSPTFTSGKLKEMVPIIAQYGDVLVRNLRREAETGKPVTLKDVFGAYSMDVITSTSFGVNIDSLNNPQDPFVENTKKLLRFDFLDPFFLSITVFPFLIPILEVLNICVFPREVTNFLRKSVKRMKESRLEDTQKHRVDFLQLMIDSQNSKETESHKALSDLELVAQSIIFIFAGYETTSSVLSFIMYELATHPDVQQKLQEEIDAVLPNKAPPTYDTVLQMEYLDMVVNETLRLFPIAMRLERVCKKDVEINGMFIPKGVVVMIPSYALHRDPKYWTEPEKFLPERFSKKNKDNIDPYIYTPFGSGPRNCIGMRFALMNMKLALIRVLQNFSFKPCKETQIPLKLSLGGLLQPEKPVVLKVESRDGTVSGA

CO[C@H]1/C=C/O[C@@]2(C)Oc3c(C)c(O)c4c(O)c(c(/C=N/N5CCN(C)CC5)c(O)c4c3C2=O)NC(=O)/C(C)=C\C=C\[C@H](C)[C@H](O)[C@@H](C)[C@@H](O)[C@@H](C)[C@H](OC(C)=O)[C@@H]1C [Rifampicin, rifampicin, reference compound]
Participants with Severe AE ([1]; DDI + rifampicin study): 0 (0) n (%) | Treatment-related AEs ([1]; DDI + rifampicin study): 16 (100) n (%) | Participants with any AE ([1]; DDI + rifampicin study): 16 (100) n (%) | Gastrointestinal disorders [1, 10]: 0 n (%) | General disorders and administration site conditions [1, 10]: 1 (6.3) n (%) | Renal and urinary disorders [1, 10]: 16 (100) n (%) | Respiratory, thoracic and mediastinal disorders [1, 10]: 0 n (%) | Skin and subcutaneous tissue disorders [1, 10]: 1 (6.3) n (%) | participants who reported ≥ 1 AE ([1]; DDI with rifampicin): 100% | participants with AE considered as drug-related by the investigator ([1]; DDI with rifampicin): 100%

CC(=O)N1CCN(c2ccc(OCC3COC(Cn4ccnc4)(c4ccc(Cl)cc4Cl)O3)cc2)CC1 (stereo not shown) [ketoconazole]
inhibition of formation of BI 425809 metabolites M530 and M544 (CYP3A4 [2]): completely inhibited

CCC(C)n1ncn(-c2ccc(N3CCN(c4ccc(OCC5COC(Cn6cncn6)(c6ccc(Cl)cc6Cl)O5)cc4)CC3)cc2)c1=O (stereo not shown) [Itraconazole, itraconazole, reference compound]
Treatment-related AEs [3]: 1 (6.3) n (%) | Participants with any AE [3]: 4 (25.0) n (%) | Gastrointestinal disorders [3]: 1 (6.3) n (%) | General disorders and administration site conditions [3]: 0 n (%) | Infections and infestations [3]: 2 (12.5) n (%) | Musculoskeletal and connective tissue disorders [3]: 1 (6.3) n (%) | Nervous system disorders [3]: 0 n (%) | Vascular disorders [3]: 0 n (%) | participants who reported ≥ 1 AE ([3]; DDI with itraconazole): 25% | participants with AE considered as drug-related by the investigator ([3]; DDI with itraconazole): 6.3%

C[C@@H](Oc1ccc(S(C)(=O)=O)cc1C(=O)N1C[C@@H]2C[C@]2(c2cc(C(F)(F)F)on2)C1)C(F)(F)F [BI 425809]
tolerability [4]: generally well tolerated | CL/F, gMean ([5]; BI 425809 25 mg + itraconazole, N = 15): 12.4 mL/min | CL/F, gMean ([5]; BI 425809 25 mg alone, N = 16): 73.3 mL/min | t1/2, gMean ([5]; BI 425809 25 mg alone, N = 16): 45.5 h | AUC0-167, adjusted gMean ratio T/R (90% CI) [5, 11]: 265.3% and 265.3 (240.9‒292.2) % | AUC0-∞, adjusted gMean ratio T/R (90% CI) [5, 11]: 597.0% and 597.0 (514.2‒693.0) % | Cmax, adjusted gMean ratio T/R (90% CI) [5, 11]: 116.1% and 116.1 (108.0‒124.7) % | extrapolated area of AUC0-∞ ([5]; BI 425809 under itraconazole treatment): 56% | AUC(0-t) [5, 12]: 10.2 µM·h | Cmax [5, 12]: 316 nM | AUC(0-inf) ([5]; male, human, plasma, oral, 25 mg, adjusted gMean, BI 425809 alone (R), inferential analysis): 11.1 µM·h | AUC(0-inf) [5, 13]: 11.1 µM·h | AUC(0-inf) ([5]; male, human, plasma, oral, adjusted gMean, BI 425809 + itraconazole (T), inferential analysis): 66.2 µM·h | AUC(0-inf) ([5]; male, human, plasma, oral, gMean, BI 425809 25 mg + itraconazole, N = 15): 65.3 µM·h | AUC(0-t) ([5]; male, human, plasma, po, 25 mg): 10.2 µM·h | Cmax ([5]; read-out: Cmax, adjusted gMean, BI 425809 + itraconazole (T), inferential analysis): 367 nM | increase in Cmax ([5]; with itraconazole versus alone): ~16% | inhibition of depletion of BI 425809 by erythromycin (CYP3A): 92.1–100% and > 90% | mean increase in cerebrospinal fluid glycine levels [6]: 50% | turnover of BI 425809 in human liver microsomes (human liver microsomes): No detectable turnover | depletion of BI 425809 (CYP3A4 [7]): > 15% | % In vitro CYP contribution, Depletion (CYP3A5; CYP3A5, depletion of BI 425809): ~4% | depletion of BI 425809 (CYP3A5; rCYP3A5, NADPH, up to 60 min): > 15% | period of demonstrated analyte stability [8]: 381 days | Treatment-related AEs [3]: 0 (0) n (%) | Participants with any AE [3]: 6 (37.5) n (%) | Gastrointestinal disorders [3]: 0 n (%) | General disorders and administration site conditions [3]: 1 (6.3) n (%) | Infections and infestations [3]: 3 (18.8) n (%) | Musculoskeletal and connective tissue disorders [3]: 1 (6.3) n (%) | Nervous system disorders [3]: 1 (6.3) n (%) | Vascular disorders [3]: 1 (6.3) n (%) | participants who reported ≥ 1 AE ([3]; DDI with itraconazole): 37.5% | tolerability ([3]; both DDI studies (itraconazole and rifampicin), 25 mg single oral dose): well tolerated | Participants with Severe AE ([1]; DDI + rifampicin study): 0 (0) n (%) | Treatment-related AEs ([1]; DDI + rifampicin study): 0 (0) n (%) | Participants with any AE ([1]; DDI + rifampicin study): 2 (12.5) n (%) | Gastrointestinal disorders [1, 10]: 0 n (%) | General disorders and administration site conditions [1, 10]: 0 n (%) | Nervous system disorders [1, 10]: 1 (6.3) n (%) | Renal and urinary disorders [1, 10]: 0 n (%) | Respiratory, thoracic and mediastinal disorders [1, 10]: 1 (6.3) n (%) | Skin and subcutaneous tissue disorders [1, 10]: 0 n (%) | participants who reported ≥ 1 AE ([1]; DDI with rifampicin): 12.5% | CL/F, gMean ([9]; BI 425809 25 mg alone, N = 16): 94.6 mL/min | AUC0-168, adjusted gMean ratio T/R (90% CI) [9, 14]: 10.3% and 10.3 (9.3‒11.3) % | AUC0-∞, adjusted gMean ratio T/R (90% CI) [9, 14]: 9.8 (8.8–11.0) % | Cmax, adjusted gMean ratio T/R (90% CI) [9, 14]: 37.4% and 37.4 (33.0‒43.5) % | AUC0-∞, adjusted gMean ([9]; BI 425809 alone (R), inferential analysis): 8.596 µM·h | AUC0-168 ratio ([9]; BI 425809 co-administered with rifampicin relative to BI 425809 alone): 0.10 | AUC(0-t) [9, 12]: 8.22 µM·h | half-life [9, 12]: 33.4 h | AUC(0-inf) [9, 13]: 8.6 µM·h | AUC(0-inf) ([9]; male, human, plasma, oral, adjusted gMean, BI 425809 + rifampicin (T), inferential analysis): 0.846 µM·h | AUC(0-inf) ([9]; male, human, plasma, oral, gMean, BI 425809 25 mg + rifampicin, N = 15): 0.837 µM·h | AUC(0-t) ([9]; male, human, plasma, po, 25 mg): 8.22 µM·h | Cmax ([9]; read-out: Cmax, adjusted gMean, BI 425809 alone (R), inferential analysis): 218 nM | Cmax ([9]; read-out: Cmax, gMean, BI 425809 25 mg alone, N = 16): 218 nM
